Here are results for 38 variants from the RNAGym collection of RNA variant scans (doi:10.1126/science.aae0568).

This sample holds only a part of the variants without activity.

B1: tRNA (parent)
chain: GUUCCGUUGGCGUAAUGGUAACGCGUCUCCCUCCUAAGGAGAAGACUGCGGGUUCGAGUCCCGUACGGAACG

The variants in the data set derive from B1. Nature of the data set: yeast fitness relative to wild type (ratio to wild type); higher = fitter; tRNA-Arg(CCU), competitive growth, 37 C, YPD. Put shortly: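 The tRNA-Arg(CCU) gene variants were made by chemical synthesis with a 3% per-site mutation rate at 69 sites and inserted at the native genomic locus of Saccharomyces cerevisiae. After pooling, the strains were competed in YPD at 37°C for 24 hours in six parallel replicates. Gene amplicons from the start population and each end population were read by 100-nucleotide paired-end sequencing, and Darwinian fitness relative to wild type was taken from genotype frequency changes. Genotypes needed ≥ 100 starting reads, and estimates < 0.5 were set to 0.5.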
As for GUUCUGAUGGCGUAAUGGUAACGCGUCUCCCUCCUAAGCAGAAGACUGUGGGUUCGAGUCCCGUACGGAACG [C5U U7A G39C C49U], the yeast fitness is ≤ 0.5.

For GUUCUGAUGGCGUAAUGGUCACGCGUCUCCCUCCUAAGGAGAAGACUGCGGGUUCGAGUCCCGUACGCAACG [C5U U7A A20C G68C], the yeast fitness was ≤ 0.5.

With GUUCUGAUGGCGUAAUGGUAACGCGUCUCCCUACUAAGGAGAAGCCUGCGGGUUCGAGUCCCGUACGGAACG [C5U U7A C33A A45C], the yeast fitness was 0.573.

Take GUUCUGUUGGCGUAAUGGUAACGCGUCUCCCUCCUAAGGAGAAGACUGCGGGUUCCUGUCCCGUACGGAACG [C5U G56C A57U]: the yeast fitness is ≤ 0.5.

With GUUCUGUUGGCGUAAUGGUAACGCGUCUCCCUCCUAAGGAGAAGACUGCGCGCUCGAGUCCCGUACGGAACG [C5U G51C U53C], the yeast fitness is ≤ 0.5.

Regarding GUUCUGUUGGCGUAAUGGUAACGCGUCUCCCUCCUAAGGAGAAGACUGCGGGUUCAAGUCCCGUACGCUACG [C5U G56A G68C A69U], the yeast fitness is ≤ 0.5.

As to GUUCUGUUGGCGUAAUGGUAACGCGUCUCCCUCCUAAGGAGAAGACUGCGGGUUCGAGUCCCGUACUGAACG [C5U G67U], the yeast fitness amounted to 0.735.

In the case of GUUCUGUUGGCGUAAUGGUAACGCGUCUCCCUCCUAAGGAGAAGACUGCGGGUUCGAGUCCCGUACAGAACG [C5U G67A], the yeast fitness was found to be 0.923.

For GUUCUGUUGGCGUAAUGGUAACGCGUCUCCCUCCUAAGGAGAAGACUGCGGGUUCGAGUCCCGUACCGAACG [C5U G67C], the yeast fitness turned out to be 0.913.

GUUCUGUUGGCGUAAUGGUAACGCGUCUCCCUCCUAAGGAGAAGACUGCGGGUUCAAGUCCCGUACGGAACG [C5U G56A]: the yeast fitness turned out to be 0.937.

Consider GUUCUGUUGGCGUAAUGGUAACGCGUCUCCCUCCUAAGGAGAAGACUGCGGGUUCCAGUCCCGUACGGAACG [C5U G56C], for which the yeast fitness was found to be 0.651.

Regarding GUUCUGAUGGCGUAAUGGUAACGCGUCUCACUCCUAAGGAGAAGACUGCGGGUUCCAGUCCCGUAGGGAACG [C5U U7A C30A G56C C66G], the yeast fitness is ≤ 0.5.

Take GUUCUGUUGGCGUAAUGGUAACGCGUCUCCCUCCUAAGGAGAAGACUGCGGGUUCGACUCCCGUACGGAACG [C5U G58C]: the yeast fitness worked out at 1.

As for GUUCUGUUGGCGUAAUGGUAACGCGUCUCCCUCCUAAGGAGAAGACUGCGGGUUCGAAUCCCGUACGGAACG [C5U G58A], the yeast fitness was 0.88.

GUUCUGUUGGCGUAAUGGUAACGCGUCUCCCUCCUAAGGAGAAGACUGCGGGUUCGAGUCCCCUACGGAACG [C5U G63C]: the yeast fitness worked out at 0.664.

On to GUUCUGUUGGCGUAAUGGUAACGCGUCUCCCUCCUAAGGAGAAGACUGCGGGUUCGAGUCCCAUACGGAACG [C5U G63A], for which the yeast fitness was 0.828.

For the variant GUUCUGAUGGCGUAAUGGUAACGCGACUCCCUCCUAAGCAGAAGACUGCGGGUUCGAGUCCCGUACGGAACG [C5U U7A U26A G39C], the yeast fitness is ≤ 0.5.

As for GUUCUGUUGGCGUAAUGGUAACGCGUCUCCCUCCUAAGGAGAAGACUGCGCGCUCGAGUCCCGUACGGGACG [C5U G51C U53C A69G], the yeast fitness is ≤ 0.5.

For the variant GUUCUGAUGGCGUAAUGUUAACGCGUCACCCUCCUAAGGAGAAGACUGCGGGUUCGAGUCCCGUACGGAACG [C5U U7A G18U U28A], the yeast fitness was ≤ 0.5.

For GUUCUGAUGGCGUAAUGGUAACGCGUCUCCCUCCUAAGGAGAAGACUGCGGGUUCGAGUCCCGUACGGAACG [C5U U7A], the yeast fitness is 0.772.

GUUCUGUUGGCGUAAUGGUAACGCGUCUCCCUCCUAAGGAGAAGACUGCGGGUUCAAGUCCCGUGUGGAACG [C5U G56A A65G C66U]: the yeast fitness stood at 0.671.

As for GUUCUGUUGGCGUAAUGGUAACGCGUCUCCCUCCUAAGGAGAAGACUGCGGCUUCGAGUCCCGUACGGAACG [C5U G52C], the yeast fitness is 0.622.

As for GUUCUGAUGGCGUAAUGGUAACGCGUCACCCUCCUAAGGAGAAGACUGUGGGUUCGAGUCCCGUACGGAACG [C5U U7A U28A C49U], the yeast fitness is ≤ 0.5.

As for GUUCUGUUGGCGUAAUGGUAACGCGUCUCCCUCCUAAGGAGAAGACUGCGGGUUCGAGUCCCGUACAGUACG [C5U G67A A69U], the yeast fitness is ≤ 0.5.

As to GUUCUGUUGGCGUAAUGGUAACGCGUCUCCCUCCUAAGGAGAAGACUGCGGGUUCGAGUCCCGUACGUAACG [C5U G68U], the yeast fitness was 0.88.

For GUUCUGUUGGCGUAAUGGUAACGCGUCUCCCUCCUAAGGAGAAGACUGCGGGUUCGAGUCCCGUACGCAACG [C5U G68C], the yeast fitness is 0.842.

For the variant GUUCUGUUGGCGUAAUGGUAACGCGUCUCCCUCCUAAGGAGAAGACUGCGGGUUCGAGUCCCGUACGAAACG [C5U G68A], the yeast fitness turned out to be 0.969.

Take GUUCUGUUGGCGUAAUGGUAACGCGUCUCCCUCCUAAGGAGAAGACUGCGGAUUCGAGUCCCGUUCGGAACG [C5U G52A A65U]: the yeast fitness is ≤ 0.5.

For the variant GUUCUGUUGGCGUAAUGGUAACGCGUCUCCCUCCUAAGGAGAAGACUGCGGAUUCGAGUCCCGUGCGGAACG [C5U G52A A65G], the yeast fitness was determined as 0.598.

Turning to GUUCUGUUGGCGUAAUGGUAACGCGUCUCCCUCCUAAGGAGAAGACUGCGGGUUCGACUCCCGUAGGGAACG [C5U G58C C66G], the yeast fitness was ≤ 0.5.

For GUUCUGAUGGCGUAAUGGUAACGCGUCUCCCUUCUAAGGAGCAGACUGCGGGUUCGAGUCCCGCACGGAGCG [C5U U7A C33U A42C U64C A70G], the yeast fitness was ≤ 0.5.

For GUUCUGUUGGCGUAAUGGUAACGCGUCUCCCUCCUAAGGAGAAGACUGCGGGUUCGACCCCCGUACGGAACG [C5U G58C U59C], the yeast fitness amounted to 0.675.

In the case of GUUCUGAUGGCGUAAUGGUAACGCGUCACCCUCCUAAGGAGAAGACUGCGGGUUCGAGUCCCGUACGGAACG [C5U U7A U28A], the yeast fitness was determined as 0.573.

With GUUCUGUUGGCGUAAUGGUAACGCGUCUCCCUCCUAAGGAGAAGACUGCGGGUUCCAGUCCCGUUCGGAGCG [C5U G56C A65U A70G], the yeast fitness was ≤ 0.5.

Regarding GUUCUGUUGGCGUAAUGGUAACGCGUCUCCCUCCUAAGGAGAAGACUGCGGGUUCGACUCCCGUACGAAACG [C5U G58C G68A], the yeast fitness was 0.513.

Turning to GUUCUGUUGGCGUAAUGGUAACGCGUCUCCCUCCUAAGGAGAAGACUGCGGGUUCCAGUCCCGUGCGGAACG [C5U G56C A65G], the yeast fitness amounted to 0.536.

For the variant GUUCUGAUGGCGUAAUGGUAACGCGUCUCCCUCCUUAGGAGAAGACUGCGGGUUCGAGUCCCGUACGGAACG [C5U U7A A36U], the yeast fitness was ≤ 0.5.

In the case of GUUCUGUUGGCGUAAUGGUAACGCGUCUCCCUCCUAAGGAGAAGACUGCGGGUUCAAGGCCCGUACGGAACG [C5U G56A U59G], the yeast fitness amounted to 0.516.
